Data from ChEMBL document CHEMBL1177827, “Discovery of novel 1H-imidazol-2-yl-pyrimidine-4,6-diamines as potential antimalarials” (Bioorg Med Chem Lett, 2010).
In brackets after ≈: the same amount, converted by molar mass.

Assays:
Plasmodium falciparum [1] = assay: Antimalarial activity Plasmodium falciparum 3D7; type: functional, organism-based
Summary of the method: (§1)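 P. falciparum-infected human red blood cell proliferation assay, with SYBR Green staining as the read-out of parasite growth. EC50 is the mean of two experiments. Each plate carries mefloquine, sulfadoxine and artemisinin as internal standards.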

Plasmodium falciparum [2] = assay: Antimalarial activity Plasmodium falciparum C188; type: functional, organism-based; summary of the method: as §1
Plasmodium falciparum [3] = assay: Antimalarial activity Plasmodium falciparum FCR3; type: functional, organism-based; settings: FCR-3/Gambia; summary of the method: as §1
[4] = Half life in mouse; type: ADME, organism-based; settings: in vivo
Plasmodium falciparum [5] = assay: Antimalarial activity Plasmodium falciparum FcB1; type: functional, organism-based; settings: FcB1/Columbia; summary of the method: as §1
Plasmodium falciparum [6] = assay: Antimalarial activity Plasmodium falciparum Dd2; type: functional, organism-based; summary of the method: as §1
Plasmodium falciparum [7] = assay: Antimalarial activity Plasmodium falciparum D10; type: functional, organism-based; summary of the method: as §1
Plasmodium falciparum [8] = assay: Antimalarial activity Plasmodium falciparum TM91C235; type: functional, organism-based; summary of the method: as §1
[9] = AUC (0 to infinity) in mouse; type: ADME, organism-based; design: time infinity; settings: plasma
Plasmodium falciparum [10] = assay: Antimalarial activity Plasmodium falciparum HB3; type: functional, organism-based; summary of the method: as §1
[11] = Oral bioavailability in mouse; type: ADME, organism-based; settings: in vivo
[12] = Metabolic stability in mouse microsomes assessed as extraction ratio; type: ADME, Microsome
[13] = Cmax in mouse; type: ADME, organism-based; settings: in vivo
Plasmodium falciparum [14] = assay: Antimalarial activity Plasmodium falciparum K1; type: functional, organism-based; summary of the method: as §1
[15] = Metabolic stability in rat microsomes assessed as extraction ratio; type: ADME, Microsome
Plasmodium falciparum [16] = assay: Antimalarial activity Plasmodium falciparum 3BAG; type: functional, organism-based; summary of the method: as §1
Plasmodium falciparum [17] = assay: Antimalarial activity Plasmodium falciparum CAMP R; type: functional, organism-based; settings: CampR; summary of the method: as §1
[18] = Metabolic stability in human microsomes assessed as extraction ratio; type: ADME, Microsome
Plasmodium falciparum [19] = assay: Antimalarial activity Plasmodium falciparum D6; type: functional, organism-based; summary of the method: as §1
Plasmodium falciparum [20] = assay: Antimalarial activity Plasmodium falciparum 7G8; type: functional, organism-based; summary of the method: as §1
[21] = Thermodynamic solubility at pH 6.8; type: physicochemical; settings: buffer
Summary of the method: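 Thermodynamic solubility measured at pH 6.8, reported in […].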

Plasmodium falciparum [22] = assay: Antimalarial activity Plasmodium falciparum NF54; type: functional, organism-based; summary of the method: as §1
Plasmodium falciparum [23] = assay: Antimalarial activity Plasmodium falciparum W2; type: functional, organism-based; summary of the method: as §1

FC(F)(F)Oc1ccc(Nc2cc(Nc3nccn3-c3cc(N4CCOCC4)cc(C(F)(F)F)c3)ncn2)cc1
EC50 (Plasmodium falciparum [1]): 0.532 µM

CN1CCN(c2nc(Nc3ccc(OC(F)(F)F)cc3)cc(Nc3nccn3-c3cccc(C(F)(F)F)c3)n2)CC1
EC50 (Plasmodium falciparum [2]): 0.14 µM | EC50 (Plasmodium falciparum [3]): 0.139 µM | half-life [4]: 12 h | EC50 (Plasmodium falciparum [5]): 0.05 µM | EC50 (Plasmodium falciparum [6]): 0.071 µM | EC50 (Plasmodium falciparum [7]): 0.015 µM | EC50 (Plasmodium falciparum [8]): 0.058 µM | AUC(0-inf) [9]: 14.2 µM·h | EC50 (Plasmodium falciparum [1]): 0.034 µM | EC50 (Plasmodium falciparum [10]): 0.046 µM | bioavailability [11]: 30% | hepatic extraction ratio [12]: < 0.17 | Cmax [13]: 946 nM | EC50 (Plasmodium falciparum [14]): 0.088 µM | hepatic extraction ratio [15]: 0.264 | EC50 (Plasmodium falciparum [16]): 0.06 µM | EC50 (Plasmodium falciparum [17]): 0.05 µM | hepatic extraction ratio [18]: < 0.28 | EC50 (Plasmodium falciparum [19]): 0.05 µM | EC50 (Plasmodium falciparum [20]): 0.095 µM | solubility thermodynamic [21]: 40 µg/mL (≈ 69.1 µM) | EC50 (Plasmodium falciparum [22]): 0.033 µM | EC50 (Plasmodium falciparum [23]): 0.12 µM

Oc1nc(Nc2ccc(OC(F)(F)F)cc2)cc(Nc2nccn2-c2cccc(C(F)(F)F)c2)n1
EC50 (Plasmodium falciparum [1]): 5.44 µM

FC(F)(F)Oc1ccc(Nc2cc(Nc3nccn3-c3cccc(C(F)(F)F)c3)ncn2)cc1
EC50 (Plasmodium falciparum [1]): 0.436 µM

CN1CCN(CCNc2cc(-n3ccnc3Nc3cc(Nc4ccc(OC(F)(F)F)cc4)ncn3)cc(C(F)(F)F)c2)CC1
EC50 (Plasmodium falciparum [1]): 0.091 µM

FC(F)(F)Oc1ccc(Nc2nc(Nc3nccn3-c3cccc(C(F)(F)F)c3)c3ccccc3n2)cc1
EC50 (Plasmodium falciparum [1]): 0.564 µM

Cc1nc(Nc2ccc(OC(F)(F)F)cc2)cc(Nc2nccn2-c2cccc(C(=O)N3CCN(CCO)CC3)c2)n1
EC50 (Plasmodium falciparum [1]): 0.768 µM

Cc1nc(Nc2ccc(OC(F)(F)F)cc2)cc(Nc2nccn2-c2cccc(C(=O)NCCN3CCCC3)c2)n1
EC50 (Plasmodium falciparum [1]): 0.168 µM

FC(F)(F)Oc1ccc(Nc2ccnc(Nc3nccn3-c3cccc(C(F)(F)F)c3)n2)cc1
EC50 (Plasmodium falciparum [1]): 0.268 µM

CN1CCN(c2cc(-n3ccnc3Nc3cc(Nc4ccc(OC(F)(F)F)cc4)ncn3)cc(C(F)(F)F)c2)CC1
EC50 (Plasmodium falciparum [1]): 0.065 µM

FC(F)(F)Oc1ccc(Nc2ncnc(Nc3nccn3-c3cccc(C(F)(F)F)c3)n2)cc1
EC50 (Plasmodium falciparum [1]): 1.33 µM

OCCN1CCN(c2cc(-n3ccnc3Nc3cc(Nc4ccc(OC(F)(F)F)cc4)ncn3)cc(C(F)(F)F)c2)CC1
EC50 (Plasmodium falciparum [1]): 0.175 µM

Cc1c(Nc2ccc(OC(F)(F)F)cc2)ncnc1Nc1nccn1-c1cccc(C(F)(F)F)c1
EC50 (Plasmodium falciparum [1]): 4.68 µM

FC(F)(F)Oc1ccc(Nc2nccc(Nc3nccn3-c3cccc(C(F)(F)F)c3)n2)cc1
EC50 (Plasmodium falciparum [1]): 0.432 µM

Cc1nc(Nc2ccc(OC(F)(F)F)cc2)cc(Nc2nccn2-c2cccc(C(=O)NCCCN3CCN(C)CC3)c2)n1
EC50 (Plasmodium falciparum [1]): 0.239 µM

Cc1nc(Nc2ccc(OC(F)(F)F)cc2)cc(Nc2nccn2-c2cccc(C(=O)NCCCN3CCOCC3)c2)n1
EC50 (Plasmodium falciparum [1]): 0.067 µM

CCN1CCCC1CNC(=O)c1cccc(-n2ccnc2Nc2cc(Nc3ccc(OC(F)(F)F)cc3)nc(C)n2)c1 (stereo not given)
EC50 (Plasmodium falciparum [1]): 0.06 µM | hepatic extraction ratio [12]: < 0.17 | hepatic extraction ratio [15]: 0.275 | solubility thermodynamic [21]: 89 µg/mL (≈ 153 µM)

FC(F)(F)Oc1ccc(Nc2cc(Nc3nccn3-c3cc(NCCN4CCOCC4)cc(C(F)(F)F)c3)ncn2)cc1
EC50 (Plasmodium falciparum [1]): 0.087 µM

CCN(CC)CCNC(=O)c1cccc(-n2ccnc2Nc2cc(Nc3ccc(OC(F)(F)F)cc3)nc(C)n2)c1
EC50 (Plasmodium falciparum [1]): 0.046 µM | hepatic extraction ratio [12]: < 0.17 | hepatic extraction ratio [15]: 0.367 | hepatic extraction ratio [18]: < 0.31 | solubility thermodynamic [21]: 80 µg/mL (≈ 141 µM)

FC(F)(F)Oc1ccc(Oc2cc(Nc3nccn3-c3cccc(C(F)(F)F)c3)ncn2)cc1
EC50 (Plasmodium falciparum [1]): 4.24 µM

Cc1nc(Nc2ccc(OC(F)(F)F)cc2)cc(Nc2nccn2-c2cccc(C(=O)NCCN3CCOCC3)c2)n1
EC50 (Plasmodium falciparum [1]): 0.069 µM | hepatic extraction ratio [12]: < 0.17 | hepatic extraction ratio [15]: 0.243 | hepatic extraction ratio [18]: < 0.42 | solubility thermodynamic [21]: 90 µg/mL (≈ 154 µM)

FC(F)(F)Oc1ccc(Nc2cc(Nc3nccn3-c3cccc(C(F)(F)F)c3)nc(-c3ccccc3)n2)cc1
EC50 (Plasmodium falciparum [1]): 0.074 µM

OC(c1cc(C(F)(F)F)nc2c(C(F)(F)F)cccc12)C1CCCCN1 (stereo not given) [MEFLOQUINE]
EC50 (Plasmodium falciparum [1]): 0.02 µM

COc1ncnc(NS(=O)(=O)c2ccc(N)cc2)c1OC [SULFADOXINE]
EC50 (Plasmodium falciparum [1]): 0.03 µM

CNc1nc(Nc2ccc(OC(F)(F)F)cc2)cc(Nc2nccn2-c2cccc(C(F)(F)F)c2)n1
EC50 (Plasmodium falciparum [1]): 0.054 µM

COc1nc(Nc2ccc(OC(F)(F)F)cc2)cc(Nc2nccn2-c2cccc(C(F)(F)F)c2)n1
EC50 (Plasmodium falciparum [1]): 0.19 µM

FC(F)(F)Oc1ccc(Nc2cc(Nc3nccn3-c3cccc(C(F)(F)F)c3)nc(Oc3ccccc3)n2)cc1
EC50 (Plasmodium falciparum [1]): 0.116 µM

Cc1nc(Nc2ccc(OC(F)(F)F)cc2)cc(Nc2nccn2-c2cccc(C(F)(F)F)c2)n1
EC50 (Plasmodium falciparum [1]): 0.114 µM

C[C@@H]1CC[C@H]2[C@@H](C)C(=O)O[C@@H]3O[C@@]4(C)CC[C@@H]1[C@]32OO4 [ARTEMISININ]
EC50 (Plasmodium falciparum [1]): 0.01 µM

CS(=O)(=O)c1nc(Nc2ccc(OC(F)(F)F)cc2)cc(Nc2nccn2-c2cccc(C(F)(F)F)c2)n1
EC50 (Plasmodium falciparum [1]): 0.291 µM

FC(F)(F)Oc1ccc(Nc2cc(Nc3nccn3-c3cc(N4CCC(N5CCCC5)CC4)cc(C(F)(F)F)c3)ncn2)cc1
EC50 (Plasmodium falciparum [1]): 0.092 µM

FC(F)(F)Oc1ccc(Nc2cc(Nc3nccn3-c3cccc(C(F)(F)F)c3)nc(NCCN3CCOCC3)n2)cc1
EC50 (Plasmodium falciparum [1]): 0.053 µM

CC(C)Oc1nc(Nc2ccc(OC(F)(F)F)cc2)cc(Nc2nccn2-c2cccc(C(F)(F)F)c2)n1
EC50 (Plasmodium falciparum [1]): 0.06 µM

CSc1nc(Nc2ccc(OC(F)(F)F)cc2)cc(Nc2nccn2-c2cccc(C(F)(F)F)c2)n1
EC50 (Plasmodium falciparum [1]): 0.107 µM

Nc1nc(Nc2ccc(OC(F)(F)F)cc2)cc(Nc2nccn2-c2cccc(C(F)(F)F)c2)n1
EC50 (Plasmodium falciparum [1]): 0.049 µM

Cc1nc(Nc2ccc(OC(F)(F)F)cc2)cc(Nc2nccn2-c2cccc(C(=O)NCCc3c[nH]cn3)c2)n1
EC50 (Plasmodium falciparum [1]): 0.822 µM

O=C(NCCc1c[nH]cn1)c1cccc(-n2ccnc2Nc2cc(Nc3ccc(OC(F)(F)F)cc3)ncn2)c1
EC50 (Plasmodium falciparum [1]): 1.78 µM

CN1CCN(C2CCN(c3cc(-n4ccnc4Nc4cc(Nc5ccc(OC(F)(F)F)cc5)ncn4)cc(C(F)(F)F)c3)CC2)CC1
EC50 (Plasmodium falciparum [1]): 0.09 µM | hepatic extraction ratio [18]: 0.316 | solubility thermodynamic [21]: 110 µg/mL (≈ 166 µM)

CN(c1cc(Nc2ccc(OC(F)(F)F)cc2)ncn1)c1nccn1-c1cccc(C(F)(F)F)c1
EC50 (Plasmodium falciparum [1]): 3.83 µM

FC(F)(F)Oc1ccc(Nc2cc(Nc3nccn3-c3cc(N4CCC(N5CCOCC5)CC4)cc(C(F)(F)F)c3)ncn2)cc1
EC50 (Plasmodium falciparum [1]): 0.088 µM

FC(F)(F)Oc1ccc(Nc2cc(Nc3nccn3-c3cccc(C(F)(F)F)c3)nc(C(F)(F)F)n2)cc1
EC50 (Plasmodium falciparum [1]): 0.353 µM

O=C(NCCN1CCOCC1)c1cccc(-n2ccnc2Nc2cc(Nc3ccc(OC(F)(F)F)cc3)ncn2)c1
EC50 (Plasmodium falciparum [1]): 0.249 µM

Cc1nc(Nc2ccc(OC(F)(F)F)cc2)cc(Nc2nccn2-c2cccc(C(=O)NCCCN3CCCC3)c2)n1
EC50 (Plasmodium falciparum [1]): 0.224 µM

FC(F)(F)Oc1ccc(Nc2cc(Nc3nccn3-c3cccc(C(F)(F)F)c3)nc(N3CCOCC3)n2)cc1
EC50 (Plasmodium falciparum [1]): 0.113 µM

FC(F)(F)Oc1ccc(Nc2cc(Nc3nccn3-c3cc(Br)cc(C(F)(F)F)c3)ncn2)cc1
EC50 (Plasmodium falciparum [1]): 0.223 µM
